From ChEMBL document CHEMBL1152942, “Chemistry of renieramycins. Part 8: synthesis and cytotoxicity evaluation of renieramycin M-jorunnamycin A analogues” (Bioorg Med Chem, 2009) come the findings set out here.

Holding throughout (format): functional, cell-based
One experiment has as its system MDA-MB-435. Put plainly: Cytotoxicity against human MDA-MB-435 cells after 3 days by MTT assay. On the technique in general: Formazan colour is commonly taken as a measure of viable cells.
In experiment [1] the test system is HCT-116. The experiment in a line: Cytotoxicity against human HCT116 cells after 3 days by MTT assay. Put shortly: (§1)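 HCT116 colon carcinoma cells were seeded at 1500 cells/well 24 h before treatment. They were exposed to threefold serial dilutions from 100 nM to 0.41 nM, with under 1% DMSO final (20 mM DMSO stocks), for 3 days. Growth was read by MTT absorbance at 540 nm. IC50 was taken as 50% growth inhibition relative to untreated controls, in triplicate.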

For the next experiment, the system named is QG-56. The experiment in a line: Cytotoxicity against human QG56 cells at 1.4 to 100 nM after 3 days by MTT assay.
The subject of experiment [2] is HCT-116. Put plainly: Cytotoxicity against human HCT116 cells at 1.4 to 100 nM after 3 days by MTT assay. The method in brief:
as §1

In general, IC50 refers to the concentration that inhibits the measured activity by half. Low readings indicate greater potency, high ones weaker potency.

Activity calls are given as the source filed them. The rule behind the calls is not given here.

For `CCC(=O)OC[C@H]1C2=C(C[C@H]3[C@H]4C5=C(C[C@@H]([C@H](C#N)N13)N4C)C(=O)C(C)=C(OC)C5=O)C(=O)C(C)=C(OC)C2=O` [JORUNNAMYCIN C], the IC50 in the experiment on MDA-MB-435 (Homo sapiens, MDA-MB-435, 72 h) amounted to 4.2 nM; with HCT-116 [1] (Homo sapiens, HCT-116, 72 h), 11 nM. In addition, in the experiment with QG-56, the result was Active.
For the molecule `COC1=C(C)C(=O)C2=C(C1=O)[C@@H]1[C@@H]3CC4=C(C(=O)C(OC)=C(C)C4=O)[C@H](COC(C)=O)N3[C@@H](C#N)[C@H](C2)N1C` [CYANOJORUMYCIN], the IC50 was found to be 1.4 nM with MDA-MB-435 (Homo sapiens, MDA-MB-435, 72 h) and 3.2 nM in the experiment on HCT-116 [1] (Homo sapiens, HCT-116, 72 h).
Consider `COC1=C(C)C(=O)C2=C(C1=O)[C@@H]1[C@@H]3CC4=C(C(=O)C(OC)=C(C)C4=O)[C@H](COC(=O)c4cccnc4)N3[C@@H](C#N)[C@H](C2)N1C`, for which the IC50 in the experiment on MDA-MB-435 (Homo sapiens, MDA-MB-435, 72 h) amounted to 3.5 nM; in the experiment with HCT-116 [1] (Homo sapiens, HCT-116, 72 h), 7.9 nM.
The like results for `COC1=C(C)C(=O)C2=C(C1=O)[C@@H]1[C@@H]3CC4=C(C(=O)C(OC)=C(C)C4=O)[C@H](COC(=O)c4ccccc4)N3[C@@H](C#N)[C@H](C2)N1C` were, in that order, 8.6 nM and 25 nM.
Taken in the same sequence, the figures for `COC1=C(C)C(=O)C2=C(C1=O)[C@@H]1[C@@H]3CC4=C(C(=O)C(OC)=C(C)C4=O)[C@H](COC(=O)c4ccnc5ccccc45)N3[C@@H](C#N)[C@H](C2)N1C` were 4.1 nM and 10 nM.
For `COC1=C(C)C(=O)C2=C(C1=O)[C@@H]1[C@@H]3CC4=C(C(=O)C(OC)=C(C)C4=O)[C@H](COC(=O)c4ccc(Br)cc4)N3[C@@H](C#N)[C@H](C2)N1C`, the IC50 stood at 13 nM in the experiment with MDA-MB-435 (Homo sapiens, MDA-MB-435, 72 h) and 38 nM with HCT-116 [1] (Homo sapiens, HCT-116, 72 h).
The like results for `COC1=C(C)C(=O)C2=C(C1=O)[C@@H]1[C@@H]3CC4=C(C(=O)C(OC)=C(C)C4=O)[C@H](COC(=O)c4ccc(OC)cc4)N3[C@@H](C#N)[C@H](C2)N1C` were, in that order, 8.9 nM and 26 nM.
Taken in the same sequence, the figures for `COC1=C(C)C(=O)C2=C(C1=O)[C@@H]1[C@@H]3CC4=C(C(=O)C(OC)=C(C)C4=O)[C@H](COC(=O)C4CCCC4)N3[C@@H](C#N)[C@H](C2)N1C` were 30 nM and 93 nM.
The like results for `COC1=C(C)C(=O)C2=C(C1=O)[C@@H]1[C@@H]3CC4=C(C(=O)C(OC)=C(C)C4=O)[C@H](COC(=O)C4=CCCCC4)N3[C@@H](C#N)[C@H](C2)N1C` were, in that order, 29 nM and 49 nM.
Consider `CCC(C)C(=O)OC[C@H]1C2=C(C[C@H]3[C@H]4C5=C(C[C@@H]([C@H](C#N)N13)N4C)C(=O)C(C)=C(OC)C5=O)C(=O)C(C)=C(OC)C2=O` (mixture of isomers), for which the concentration for half-maximal inhibition (IC50) with MDA-MB-435 (Homo sapiens, MDA-MB-435, 72 h) came to 12 nM; with HCT-116 [1] (Homo sapiens, HCT-116, 72 h) it was 33 nM.
On to `COC1=C(C)C(=O)C2=C(C1=O)[C@@H]1[C@@H]3CC4=C(C(=O)C(OC)=C(C)C4=O)[C@H](COC(=O)CCCl)N3[C@@H](C#N)[C@H](C2)N1C`, for which the IC50 in the experiment with MDA-MB-435 (Homo sapiens, MDA-MB-435, 72 h) was 12 nM; in the experiment with HCT-116 [1] (Homo sapiens, HCT-116, 72 h) it was 16 nM.
The like results for `COC1=C(C)C(=O)C2=C(C1=O)[C@@H]1[C@@H]3CC4=C(C(=O)C(OC)=C(C)C4=O)[C@H](COC(=O)c4ccncc4)N3[C@@H](C#N)[C@H](C2)N1C` were, in that order, 4.4 nM and 10 nM.
The like results for `COC1=C(C)C(=O)C2=C(C1=O)[C@@H]1[C@@H]3CC4=C(C(=O)C(OC)=C(C)C4=O)[C@H](COC(=O)c4ccc([N+](=O)[O-])cc4)N3[C@@H](C#N)[C@H](C2)N1C` were, in that order, 9.4 nM and 26 nM.
The like results for `COC1=C(C)C(=O)C2=C(C1=O)[C@@H]1[C@@H]3CC4=C(C(=O)C(OC)=C(C)C4=O)[C@H](COC(=O)C4CC=CC4)N3[C@@H](C#N)[C@H](C2)N1C` were, in that order, 13 nM and 33 nM.
For `COC1=C(C)C(=O)C2=C(C1=O)[C@@H]1[C@@H]3CC4=C(C(=O)C(OC)=C(C)C4=O)[C@H](COC(=O)c4cnc5ccccc5c4)N3[C@@H](C#N)[C@H](C2)N1C`, the IC50 came to 3.8 nM in the experiment on MDA-MB-435 (Homo sapiens, MDA-MB-435, 72 h) and 10 nM in the experiment with HCT-116 [1] (Homo sapiens, HCT-116, 72 h).
Taken in the same sequence, the figures for `COC1=C(C)C(=O)C2=C(C1=O)[C@@H]1[C@@H]3CC4=C(C(=O)C(OC)=C(C)C4=O)[C@H](COC(=O)C(C)C)N3[C@@H](C#N)[C@H](C2)N1C` were 10 nM and 22 nM.
The like results for `COC1=C(C)C(=O)C2=C(C1=O)[C@@H]1[C@@H]3CC4=C(C(=O)C(OC)=C(C)C4=O)[C@H](COC(=O)C4CC=CCC4)N3[C@@H](C#N)[C@H](C2)N1C` (mixture of isomers) were, in that order, 27 nM and 43 nM.
The like results for `COC1=C(C)C(=O)C2=C(C1=O)[C@@H]1[C@@H]3CC4=C(C(=O)C(OC)=C(C)C4=O)[C@H](COC(=O)c4ccccn4)N3[C@@H](C#N)[C@H](C2)N1C` were, in that order, 1.4 nM and 3.3 nM.
Regarding `COC1=C(C)C(=O)C2=C(C1=O)[C@@H]1[C@@H]3CC4=C(C(=O)C(OC)=C(C)C4=O)[C@H](COC(C)=O)N3[C@@H](O)[C@H](C2)N1C`, the outcome with QG-56 and in the experiment on HCT-116 [2] was Active.
For `COC1=C(C)C(=O)C2=C(C1=O)[C@@H]1[C@@H]3CC4=C(C(=O)C(OC)=C(C)C4=O)[C@H](COC=O)N3[C@@H](C#N)[C@H](C2)N1C`, the IC50 amounted to 38 nM with MDA-MB-435 (Homo sapiens, MDA-MB-435, 72 h) and 38 nM in the experiment on HCT-116 [1] (Homo sapiens, HCT-116, 72 h).
On to `COC1=C(C)C(=O)C2=C(C1=O)[C@@H]1[C@@H]3CC4=C(C(=O)C(OC)=C(C)C4=O)[C@H](COC(=O)c4ccccc4OC)N3[C@@H](C#N)[C@H](C2)N1C`, for which the IC50 with MDA-MB-435 (Homo sapiens, MDA-MB-435, 72 h) turned out to be 11 nM; in the experiment on HCT-116 [1] (Homo sapiens, HCT-116, 72 h), 34 nM.
Take `CC=C(C)C(=O)OC[C@H]1C2=C(C[C@H]3[C@H]4C5=C(C[C@@H]([C@H](C#N)N13)N4C)C(=O)C(C)=C(OC)C5=O)C(=O)C(C)=C(OC)C2=O` [RENIERAMYCIN M]: the IC50 with MDA-MB-435 (mda-mb-435) came to 11 nM; with HCT-116 [1] (hct-116), 34 nM.
On to `CCCC(=O)OC[C@H]1C2=C(C[C@H]3[C@H]4C5=C(C[C@@H]([C@H](C#N)N13)N4C)C(=O)C(C)=C(OC)C5=O)C(=O)C(C)=C(OC)C2=O`, for which the IC50 with MDA-MB-435 (Homo sapiens, MDA-MB-435, 72 h) came to 12 nM; in the experiment with HCT-116 [1] (Homo sapiens, HCT-116, 72 h), 34 nM.
Taken in the same sequence, the figures for `CCCCCC(=O)OC[C@H]1C2=C(C[C@H]3[C@H]4C5=C(C[C@@H]([C@H](C#N)N13)N4C)C(=O)C(C)=C(OC)C5=O)C(=O)C(C)=C(OC)C2=O` were 40 nM and 100 nM.
Taken in the same sequence, the figures for `COC1=C(C)C(=O)C2=C(C1=O)[C@@H]1[C@@H]3CC4=C(C(=O)C(OC)=C(C)C4=O)[C@H](COC(=O)c4ccc5ccccc5n4)N3[C@@H](C#N)[C@H](C2)N1C` were 4.2 nM and 11 nM.
For `COC1=C(C)C(=O)C2=C(C1=O)[C@@H]1[C@@H]3CC4=C(C(=O)C(OC)=C(C)C4=O)[C@H](CO)N3[C@@H](C#N)[C@H](C2)N1C` [JOURNNAMYCIN A], the IC50 came out at 290 nM in the experiment with MDA-MB-435 (Homo sapiens, MDA-MB-435, 72 h) and 130 nM in the experiment with HCT-116 [1] (Homo sapiens, HCT-116, 72 h). Further, in the experiment on QG-56, the outcome was Active.
As to `C/C=C(/C)C(=O)OC[C@H]1C2=C(C[C@H]3[C@H]4C5=C(C[C@@H]([C@H](C#N)N13)N4C)C(=O)C(C)=C(OC)C5=O)C(=O)C(C)=C(OC)C2=O` [RENIERAMYCIN M], the figures for the concentration for half-maximal inhibition (IC50) in the experiment on MDA-MB-435 (mda-mb-435) and in the experiment on HCT-116 [1] (hct-116) were 3.8 nM and 9.4 nM, respectively.
For `COC1=C(C)C(=O)C2=C(C1=O)[C@@H]1[C@@H]3CC4=C(C(=O)C(OC)=C(C)C4=O)[C@H](COC(=O)C4=CCCC4)N3[C@@H](C#N)[C@H](C2)N1C`, the concentration for half-maximal inhibition (IC50) was 13 nM with MDA-MB-435 (Homo sapiens, MDA-MB-435, 72 h) and 33 nM in the experiment on HCT-116 [1] (Homo sapiens, HCT-116, 72 h).
The like results for `COC1=C(C)C(=O)C2=C(C1=O)[C@@H]1[C@@H]3CC4=C(C(=O)C(OC)=C(C)C4=O)[C@H](COC(=O)C=C(C)C)N3[C@@H](C#N)[C@H](C2)N1C` were, in that order, 11 nM and 27 nM.
